Experimental findings from ChEMBL document CHEMBL1156768, “The structure-activity relationship of the antimalarial ozonide arterolane (OZ277)” (J Med Chem, 2010) are described below.

In data set [1] the test system is Plasmodium falciparum. Nature of the data set: Antimalarial activity against chloroquine-sensitive Plasmodium falciparum NF54 infected in human A+ erythrocytes assessed as [3H]hypoxanthine incorporation by semi-automated micro dilution assay. Format: functional, organism-based.
Data set [2] can be described thus: Oral bioavailability in Sprague-Dawley rat. Conditions: in vivo; call rule not given here. Format: ADME, organism-based. The gist of the method: (§1)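 Rats received an IV infusion over 5-10 min through a jugular cannula at 2.5-3.5 mg/kg, in DMSO/aqueous buffer or propylene glycol/ethanol/water. Oral gavage used aqueous suspensions in HPMC or CMC with 0.4% Tween 80 and 0.5% benzyl alcohol. Carotid blood was sampled, and plasma was acetonitrile-precipitated and measured by LC/MS against plasma calibration standards. Values are averages of 2-3 determinations.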

In data set [3] the test system is Plasmodium berghei. Nature of the data set: Antiplasmodial activity against Plasmodium berghei infected in NMRI mice (Mus musculus) assessed as reduction of parasitaemia level at 3 mg/kg, perorally daily once for 3 consecutive days measured after 4 days post-infection. Format: functional. Details: scale not given: the % may be the effect or the level left. Conditions: route oral. The method in brief: (§2)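 P. berghei-infected NMRI mice, in groups of five, were dosed orally at 3 mg/kg on days +1, +2 and +3 postinfection. Parasitemia reduction, survival time and cure were scored.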

Data set [4] is described as follows: Half life in Sprague-Dawley rat at 2.5 to 3.5 mg/kg, iv. Also noted: dose 2.5-3.5 mg/kg, route intravenous. The data set is classed as ADME, organism-based. Conditions: in vivo. The method in brief: as §1
Data set [5] concerns Plasmodium berghei. Nature of the data set: Antiplasmodial activity against Plasmodium berghei infected in NMRI mice (Mus musculus) assessed as reduction of parasitaemia level at 10 mg/kg, perorally administered 1 day after post-infection measured after 3 days post-infection. The data set is classed as functional. Details: scale not given: the % may be the effect or the level left. Conditions: route oral. The method in brief: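 Groups of five NMRI mice infected with P. berghei received a single oral dose on day 1 postinfection. Read-out was percent reduction in parasitemia on day 3 postinfection. Individual measurements differed by less than 10%.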

The subject of data set [6] is Rattus norvegicus. Nature of the data set: Neurotoxicity in Sprague-Dawley rat at 300 mg/kg, po daily once for 5 days. Format: toxicity, organism-based. Also noted: dose 300 mg/kg, route oral. Conditions: in vivo, 120 h. The gist of the method:
(§3)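 Preliminary toxicology was run in male rats given daily oral doses for five days.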

Data set [7] deals with Rattus norvegicus. Nature of the data set: Liver toxicity in Sprague-Dawley rat at 300 mg/kg, po daily once for 5 days. The data set is classed as organism-based. Details: dose 300 mg/kg, route oral. Conditions: in vivo, 120 h. The method in brief:
as §3

A short description of data set [8]: Blood clearance in Sprague-Dawley rat at 2.5 to 3.5 mg/kg, iv. Format: ADME, organism-based. Conditions: whole blood. Also noted: dose 2.5-3.5 mg/kg, route intravenous. The gist of the method:
as §1

The test system of data set [9] is Plasmodium berghei. Nature of the data set: Antiplasmodial activity against Plasmodium berghei infected in NMRI mice (Mus musculus) assessed as mice (Mus musculus) survival days at 3 mg/kg, perorally daily once for 3 consecutive days measured after 4 days post-infection. Format: functional. Conditions: route oral. The gist of the method: as §2
The next data set has as its target Cytochrome P450 2C9 (Homo sapiens, UniProt P11712). Nature of the data set: Inhibition of human CYP2C9 up to 50 uM. The data set is classed as ADME.
The subject of data set [10] is Plasmodium berghei. Nature of the data set: Antiplasmodial activity against Plasmodium berghei infected in NMRI mice (Mus musculus) assessed as curing of parasitaemia at 3 mg/kg, perorally daily once for 3 consecutive days measured after 30 days post-infection. Format: functional. Conditions: route oral. The method in brief:
as §2

A further data set addresses Cytochrome P450 3A4 (Homo sapiens, UniProt P08684). Nature of the data set: Inhibition of human CYP3A4 up to 50 uM. The data set is classed as ADME.
Data set [11] can be described thus: Volume of distribution in Sprague-Dawley rat at 2.5 to 3.5 mg/kg, iv. Format: ADME, organism-based. Details: dose 2.5-3.5 mg/kg, route intravenous. Conditions: in vivo. The gist of the method:
as §1

In data set [12] the test system is Rattus norvegicus. Nature of the data set: Lymphatic organ toxicity in Sprague-Dawley rat at 300 mg/kg, po daily once for 5 days. The data set is classed as organism-based. Details: dose 300 mg/kg, route oral. Conditions: in vivo, 120 h. The gist of the method: as §3
The test system of data set [13] is Rattus norvegicus. Nature of the data set: Renal toxicity in Sprague-Dawley rat at 300 mg/kg, po daily once for 5 days. Details: dose 300 mg/kg, route oral. Conditions: in vivo, 120 h. The data set is classed as organism-based. The method in brief:
as §3

The nature of data set [14]: Plasma clearance in Sprague-Dawley rat at 2.5 to 3.5 mg/kg, iv. The data set is classed as ADME, organism-based. Also noted: dose 2.5-3.5 mg/kg, route intravenous. The method in brief:
as §1

Another data set deals with Cytochrome P450 2D6 (Homo sapiens, UniProt P10635). Nature of the data set: Inhibition of human CYP2D6 up to 50 uM. Format: ADME.
Sequence of Cytochrome P450 2D6 (P10635 whole entry): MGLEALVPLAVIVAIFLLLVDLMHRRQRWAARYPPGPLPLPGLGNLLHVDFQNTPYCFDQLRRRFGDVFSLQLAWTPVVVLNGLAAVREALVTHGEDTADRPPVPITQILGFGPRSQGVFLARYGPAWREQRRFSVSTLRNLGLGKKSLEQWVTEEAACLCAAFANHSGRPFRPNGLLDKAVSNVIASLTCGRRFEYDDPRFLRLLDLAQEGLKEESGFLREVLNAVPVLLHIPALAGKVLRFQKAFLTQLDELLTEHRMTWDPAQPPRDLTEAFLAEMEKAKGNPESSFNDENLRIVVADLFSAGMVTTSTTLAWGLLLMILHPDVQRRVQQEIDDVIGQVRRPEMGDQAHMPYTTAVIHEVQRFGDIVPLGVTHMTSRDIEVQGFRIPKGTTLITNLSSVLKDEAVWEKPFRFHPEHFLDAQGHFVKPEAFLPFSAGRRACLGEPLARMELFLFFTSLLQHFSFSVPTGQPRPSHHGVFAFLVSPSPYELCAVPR
Data set [15] in a line: Partition coefficient, log D in octanol/buffer at pH 7.4 by chromatographic method. The data set is classed as physicochemical.
The test system of data set [16] is Plasmodium falciparum. Nature of the data set: Antimalarial activity against chloroquine-resistant Plasmodium falciparum K1 infected in human A+ erythrocytes assessed as [3H]hypoxanthine incorporation by semiautomated micro dilution assay. Format: functional, organism-based.

Sequence of Cytochrome P450 3A4 (P08684 whole entry): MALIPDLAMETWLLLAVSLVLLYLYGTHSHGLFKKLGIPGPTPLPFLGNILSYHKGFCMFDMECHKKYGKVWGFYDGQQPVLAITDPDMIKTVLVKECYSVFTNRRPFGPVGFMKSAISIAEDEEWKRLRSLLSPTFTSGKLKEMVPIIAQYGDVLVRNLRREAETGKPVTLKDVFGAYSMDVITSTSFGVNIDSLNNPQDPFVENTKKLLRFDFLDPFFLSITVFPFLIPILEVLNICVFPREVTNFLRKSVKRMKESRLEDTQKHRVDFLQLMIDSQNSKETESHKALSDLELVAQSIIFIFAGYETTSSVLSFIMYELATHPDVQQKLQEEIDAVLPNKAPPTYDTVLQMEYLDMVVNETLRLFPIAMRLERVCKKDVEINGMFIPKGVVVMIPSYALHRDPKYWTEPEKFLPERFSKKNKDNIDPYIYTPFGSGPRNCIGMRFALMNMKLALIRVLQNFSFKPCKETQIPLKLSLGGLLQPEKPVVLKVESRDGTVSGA
Sequence of Cytochrome P450 2C9 (P11712 whole entry): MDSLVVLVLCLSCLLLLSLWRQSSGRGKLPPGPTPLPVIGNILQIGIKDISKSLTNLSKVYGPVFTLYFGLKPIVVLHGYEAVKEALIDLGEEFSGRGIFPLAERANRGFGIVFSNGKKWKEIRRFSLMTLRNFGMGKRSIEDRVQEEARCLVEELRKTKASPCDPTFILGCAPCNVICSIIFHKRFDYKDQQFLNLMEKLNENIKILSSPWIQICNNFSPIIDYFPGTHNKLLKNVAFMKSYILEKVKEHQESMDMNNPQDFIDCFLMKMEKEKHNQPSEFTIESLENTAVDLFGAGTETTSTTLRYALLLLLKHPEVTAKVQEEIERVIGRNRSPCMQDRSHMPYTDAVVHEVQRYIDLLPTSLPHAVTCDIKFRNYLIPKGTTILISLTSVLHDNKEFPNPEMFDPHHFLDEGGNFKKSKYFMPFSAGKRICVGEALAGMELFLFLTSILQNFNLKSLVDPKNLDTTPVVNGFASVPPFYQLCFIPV

In the case of `Cc1ccc(S(=O)(=O)O)cc1.NC1CCN(C(=O)C[C@H]2CC[C@]3(CC2)OO[C@]2(O3)C3CC4CC(C3)CC2C4)CC1`, the half-maximal inhibitory concentration (IC50) in the data set with Plasmodium falciparum [1] was determined as 0.39 ng/mL. In data set [2], this compound came in with a bioavailability of 78%. The Activity in the data set with Plasmodium berghei [3] is listed as >99.9%; in the data set with Plasmodium berghei [5], >99.9%; in the data set on Rattus norvegicus [6] it was “Non-toxic”; in the data set with Rattus norvegicus [7] it was “Non-toxic”; on Cytochrome P450 2C9, “Not Active”; with Plasmodium berghei [10] it was 60%. Besides, the Activity entry at Cytochrome P450 3A4 is given as “Not Active”; in the data set on Rattus norvegicus [12], “Non-toxic”; with Rattus norvegicus [13], “Non-toxic”; on Cytochrome P450 2D6, “Not Active”. For the same compound, in data set [4], the half-life was 1.38 h. Also, the clearance was 39.1 mL/min/kg in [8] and 157 mL/min/kg in [14]. Also, the Survival in the data set with Plasmodium berghei [9] turned out to be 27 days. The same compound returned a distribution volume (Vd) in data set [11] of 19 L/kg.
For the compound `CC(C)(N)CNC(=O)C[C@H]1CC[C@]2(CC1)OO[C@]1(O2)C2CC3CC(C2)CC1C3.Cc1ccc(S(=O)(=O)O)cc1` [ARTEROLANE], the chromatographic logD in [15] came to 2.9. Besides, the half-maximal inhibitory concentration (IC50) in the data set with Plasmodium falciparum [1] is 0.91 ng/mL; with Plasmodium falciparum [16] it was 1 ng/mL. The compound further registered a bioavailability in data set [2] of 26%. The Activity in the data set with Plasmodium berghei [3] is reported as >99.9%; with Plasmodium berghei [5], 99.9%; in the data set with Rattus norvegicus [6] it was “Non-toxic”; in the data set on Rattus norvegicus [7], “Non-toxic”; at Cytochrome P450 2C9, “Not Active”; in the data set on Plasmodium berghei [10], 0%. Besides, the Activity entry on Cytochrome P450 3A4 is given as “Not Active”; in the data set with Rattus norvegicus [12], “Non-toxic”; in the data set on Rattus norvegicus [13] it was “Non-toxic”; on Cytochrome P450 2D6, “Not Active”. The same compound yielded a half-life in data set [4] of 1.27 h. Further, the values for the clearance in [8] and in data set [14] were 62 mL/min/kg and 141 mL/min/kg, respectively. For the same compound, in the data set with Plasmodium berghei [9], the Survival amounted to 11.4 days. Besides, the Vd in [11] turned out to be 16 L/kg.
